The list is not random: actives were taken first. Their share in the collection is about 1.8%.
M5 ag – agonists of human muscarinic M5 receptor (CHRM5); CHO-K1 hM5 cells, Fluo-8 calcium fluorescence; 0% DMSO wells, 100% maximal acetylcholine response; activation, % at 3 µM; P08912; 360,000 tested, 0.19% active;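 active = activation above the run's mean over test compounds plus 3 SD, cut at about 23% in these data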;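 note: signal is peak over basal fluorescence ratio across the kinetic read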
M4 ag – agonists of human muscarinic M4 receptor (CHRM4) | AID 624127 | CHO-K1 hM4/Gqi5, Fluo-8 calcium fluorescence; vehicle 0%, full acetylcholine response 100% | P08173 | 360,000 tested, 0.14% active | activation, % at 3 µM;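 active = activation above the run mean over all test wells plus 3 SD, cut at about 32% in these data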;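 note: peak over basal fluorescence ratio per well then scaled between controls; 0% = DMSO wells and 100% = acetylcholine at EC100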
Target sequence (P08173 whole entry, looked up): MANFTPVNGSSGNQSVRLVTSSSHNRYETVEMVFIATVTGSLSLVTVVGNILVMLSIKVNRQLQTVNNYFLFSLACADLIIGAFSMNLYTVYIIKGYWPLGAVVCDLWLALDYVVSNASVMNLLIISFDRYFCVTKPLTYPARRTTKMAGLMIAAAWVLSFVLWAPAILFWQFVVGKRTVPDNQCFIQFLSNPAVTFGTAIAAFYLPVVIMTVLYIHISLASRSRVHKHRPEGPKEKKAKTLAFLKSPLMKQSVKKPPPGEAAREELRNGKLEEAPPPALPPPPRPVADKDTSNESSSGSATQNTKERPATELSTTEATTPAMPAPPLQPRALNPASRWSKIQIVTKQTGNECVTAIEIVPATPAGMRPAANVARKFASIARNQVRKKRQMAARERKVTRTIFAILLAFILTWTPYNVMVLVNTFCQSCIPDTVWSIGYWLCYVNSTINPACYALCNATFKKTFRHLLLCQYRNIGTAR
CHRM5 PAM – CHRM5 positive allosteric modulation; 360,000 tested, 0.3% active; activation, % at 3 µM; P08912; CHO-K1 hM5, Fluo-8 calcium, ACh EC20 PAM; 0% = ACh EC20, 100% = ACh EC100;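 active = activation above the run cutoff, the mean activation of all test compounds plus 3 SD, cut at about 18% in these data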
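System: CHO-K1 hM5 cells. Reagent: acetylcholine, EC20 level. Compound dosing: single dose, 3 µM nominal final test concentration. Timing: Post-acetylcholine fluorescence recording 140 s. Detection: Fluo-8 calcium fluorescence. Read-out: % activation, ACh-normalized. Benchmarks: ACh EC20 and EC100 wells. Repeats: singlicate, one well per test compound.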
M4 PAM – CHRM4 positive allosteric modulation; P08173; 360,000 tested, 0.4% active; AID 624126; activation, % at 3 µM; CHO-K1 hM4/Gqi5, Fluo-8 calcium fluorescence, ACh EC20; 0% = ACh EC20, 100% = maximal ACh;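 active = activation above its plate's cutoff, the mean activation of sample wells plus 3 SD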
CHRM4 antagonist – CHRM4 antagonism in calcium assay; 360,000 tested, 0.73% active; P08173; inhibition, % at 3 µM; CHO-hM4 cells, ACh EC80, Fluo-8 calcium fluorescence;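 active = inhibition above its plate's cutoff, the mean inhibition of sample wells plus 3 SD, cut at about 27% in these data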;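 note: 0% = acetylcholine EC80 with DMSO and 100% = DMSO without agonist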
CHRM5 antagonist – antagonists of human muscarinic M5 receptor (CHRM5) | P08912 | CHO-hM5 cells, Fluo-8 calcium fluorescence, ACh EC80 | inhibition, % at 3 µM | 360,000 tested, 0.59% active | AID 624040;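 active = inhibition above a per-plate cutoff, the mean of that plate's test compounds plus 3 SD, cut at about 27% in these data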;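 note: 0% = acetylcholine EC80 with DMSO and 100% = DMSO without agonist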
* marks the source's active call; other numbers are inactive results; + = active, no number.

SMILES	M5 ag	M4 ag	CHRM5 PAM	M4 PAM	CHRM4 antagonist	CHRM5 antagonist
COc1cccc(CN(C)C(=O)CCNC(=O)c2ccc(Br)cc2)c1	-1	3	9	9	-12	-33
CCc1ccccc1NC(=O)NC1CCCCCCC1	-3	-1	0	-1	5	4
OC(C#CCN1CCCCC1)(c1ccccc1)c1ccccc1	-21	2	-36	-18	100*	100*
CCN(CC)CCSc1nc2ccccc2n1Cc1ccccc1	-7	2	-17	-17	36*	40*
COc1ccc(S(=O)(=O)N2CCCOC2CNC(=O)C(=O)NC2CCCC2)cc1 (centres undefined)	1	3	30*	10	-17	-18
COc1ccc([C@H]2CN(CCc3ccccc3)C(=O)[C@@H]2CC(=O)Nc2ccccc2)cc1	-1	3	2	-1	-7	5
CC1CCC2(CC1)NC(=O)N(CC(=O)NCc1ccc3c(c1)OCO3)C2=O (centres undefined)	-9	0	-14	-5	-4	31*
O=C(Nc1ccnn1C1CCN(C(=O)c2cccc(C(F)(F)F)c2)CC1)C1CC1	-3	2	1	21*	-8	11
Cc1ccc(CNC(=O)C(CC(C)C)OC(=O)c2ccco2)cc1 (centres undefined)	-3	0	2	4	-10	6
Cc1ccccc1NC(=O)CCC(=O)N/N=C/c1ccc(F)cc1	-3	4	5	25*	-15	4
Cc1ccc(SCC(=O)OCC(=O)N(C)CC(=O)Nc2ccc(F)cc2)cc1C	50*	52*	11	1	-9	-7
Cc1cccc(N2CCN(C(=O)c3c(-c4ccccc4)noc3C)CC2)c1C	-2	4	3	15	-11	0
O=C(CNCC1(N2CCOCC2)CCCCC1)Nc1ccc(Cl)cc1	2	1	18*	12	11	10
CCOC(=O)c1oc2ccc(CNCCO)c(Cl)c2c1C	-4	1	2	2	-1	-2
Cc1ccc(C)c(S(=O)(=O)NNC(=O)c2sc(NS(=O)(=O)c3ccccc3)nc2C)c1	-2	0	6	4	0	-12
COC(=O)[C@]1(C)N[C@H](CN(C)S(=O)(=O)c2ccc(OC(F)(F)F)cc2)[C@@H]2C(=O)N(C)C(=O)[C@@H]21	0	1	-1	2	-3	-1
COc1ccc(CCNC(=O)CNC(=O)c2ccccc2Br)cc1OC	0	0	-5	-12	5	10
Cc1ccc(O)c(NC(=S)NC(=O)Cc2ccc(Cl)cc2)c1	61*	140*	-31	-18	100*	81*
COc1ccccc1Oc1ncnc2c1cnn2-c1ccccc1	-6	0	-4	-4	-2	12
COc1ccc(C(=O)NCCN2CCOCC2)cc1[N+](=O)[O-]	-5	0	-2	4	-11	6
COC(=O)c1ccccc1-c1c2ccc(=N)cc-2oc2cc(N)ccc12	+	+	-46	-20	101*	101*
CCOC(=O)N1CCN(C(=O)CSCC(=O)Nc2nc(-c3ccc(OC)cc3)cs2)CC1	6	5	-1	-6	6	3
C=CCOc1ccc(C(=O)Nc2ccccc2C(=O)NCc2cccnc2)cc1	-3	8	-2	-7	-1	3
COc1cc(-c2ccc(N3C(c4ccsc4)=Cc4ccc(F)cc4C3c3c[nH]c4ccc(C#N)cc34)cc2)cc(OC)c1OC (centres undefined)	2	1	-8	5	-2	-1
CC(=O)c1cccc(-c2ccnc3c2CC(C(=O)Nc2cccc(C(F)(F)F)c2)O3)c1 (centres undefined)	3	17	-7	-8	-5	-7
SMILES	M5 ag	M4 ag	CHRM5 PAM	M4 PAM	CHRM4 antagonist	CHRM5 antagonist
O=C(c1ccc(Cl)cc1)N1CCN(c2ccc([N+](=O)[O-])c(NCc3cccnc3)c2)CC1	-11	7	-7	26*	7	-2
O=C(NCC1CCCO1)c1ccc(NC(=O)c2ccc([N+](=O)[O-])cc2)cc1 (centres undefined)	14	6	13	13*	-9	-29
CCOC(=O)C1=C(C)N=C2c3ccccc3C(=O)C2C1c1ccc(Cl)cc1 (centres undefined)	-2	6	-3	-7	6	0
COc1cccc(S(=O)(=O)Nc2cccc(C(=O)N3CCOCC3)c2)c1	-5	1	-17	-17	36*	-3
CC1CCCCN1C(=O)CSc1nnc(-c2ccco2)n1CC1CCCO1 (centres undefined)	2	2	0	30*	9	0
CCc1nnc(SCc2ccc(C(=O)OC)o2)n1N	2	2	19*	12	-7	-10
O=C(Cn1nnc(-c2ccccc2)n1)NNC(=O)c1cccc([N+](=O)[O-])c1	-1	1	1	2	1	12
O=C(CCNS(=O)(=O)c1ccccc1)NCC1CCCCC1	2	1	-4	21*	0	2
CC1(C(=O)NS(=O)(=O)C2CC2)CCCN(C(=O)c2ccc(F)c(Cl)c2)C1 (centres undefined)	1	-1	-1	5	4	2
COc1ccc(Br)c(Cn2c(C)c(C(=O)NCc3cccc([N+](=O)[O-])c3)sc2=O)c1	1	5	-12	-16	31*	2
O=C(NCC1CCN(Cc2cccc(Cl)c2)CC1)C1CCCN(c2ncnc3c2nc2n3CCCCC2)C1 (centres undefined)	-9	8	-14	-12	36*	13
CCN(CC)c1ccc(/C=C2\C(=O)c3ccc(C(=O)O)cc3C2=O)cc1	32*	20	-21	-11	32*	25
CCc1ccc(-c2cc(C)no2)cc1S(=O)(=O)NCCCN1CCN(c2ccccc2)CC1	1	25	-15	-13	31*	29*
O=C(CSc1nnc(-c2ccc(Cl)cc2)o1)N1CCOCC1	0	5	5	1	-1	4
C=CCn1c(SCn2nnc3ccccc3c2=O)nnc1C1CCCCC1	0	1	-2	4	6	2
NC(=O)c1ccccc1N/C=C/C(=O)c1ccc(Cl)cc1Cl	-4	0	47*	5	-18	-10
O=[N+]([O-])c1ccc(N2CCOCC2)cc1O	4	1	13	-5	1	-4
O=C1CC(=C(c2ccccc2)c2ccccc2)C(=O)N1CCN1CCN(c2cccc(Cl)c2)CC1	-1	1	-1	9	17	-2
O=C(COC(=O)c1n[nH]c2ccccc12)NCCc1ccccc1	1	4	11	0	-3	4
CCOc1cccc(-c2c(C(=O)N/N=C/c3cccs3)nnn2-c2nonc2N)c1	28*	8	28*	7	-8	-20
CC1Oc2ccccc2N(Cc2ccc(F)cc2)C1=O (centres undefined)	-8	-1	5	-5	12	7
